In ChEMBL document CHEMBL1131331, “Structure-activity studies on anticonvulsant sugar sulfamates related to topiramate. Enhanced potency with cyclic sulfate derivatives” (J Med Chem, 1998):

Experiments:
Mus musculus [1] = test: Effective dose against maximal electroshock seizures in mice, at 4 hr following oral administration of 10 mg/kg of compound; assay type: functional
Mus musculus [2] = test: Compound activity was measured at 4 hr following administration of the oral dosage (perorally) 5 mg/kg in mice, and is reported as percent block at the given dose.; assay type: functional
Outline: (§1)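 Mouse maximal electroshock seizure test. An electric shock is applied through corneal electrodes, and block of the hind-limb tonic-extensor seizure is scored. Compounds are given orally, usually to 10 mice per group, and tested 4 h after dosing. The result is reported as percent of dosed animals protected at the stated dose.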

Mus musculus [3] = test: Activity against maximal electroshock seizures in mice, 4 hr following oral administration of 35 mg/kg of compound; assay type: functional; outline: as §1
[4] = (§2) Partition coefficient (logP); assay type: physicochemical; conditions: octanol/water
Outline: (§3)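 Apparent octanol–water partition coefficient D, measured in unbuffered water (pH 7.2–7.6) using an HPLC refractive-index assay. True P is calculated as […], and P7.4 as P/[1 + 10^(7.4 − pKa)], using pKa values from potentiometric titration.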

[5] = as §2; assay type: physicochemical; conditions: octanol/water; outline: as §3; remark: listed apart in the source
[6] = Pharmacokinetic parameter :log P7.4 log P value at pH 7.4; assay type: physicochemical; conditions: buffer, read-out: Log D7.4; outline: as §3
[7] = Pharmacokinetic parameter :The dissociation constant values at 25 degrees C, obtained by potentiometric titration.; assay type: ADME
[8] = pH 7.4 value at 7.61 pH; assay type: ADME; outline: as §3
Mus musculus [9] = test: Activity against maximal electroshock seizures in mice, 4 hr following oral administration of 300 mg/kg of compound; assay type: functional; outline: as §1
Mus musculus [10] = test: Activity against maximal electroshock seizures in mice, 4 hr following oral administration of 75 mg/kg; assay type: functional; outline: as §1
Mus musculus [11] = test: Compound activity was measured at 4 hr following administration of the oral dosage (perorally) 300 mg/kg in mice, and is reported as percent block at the given dose.; assay type: functional; outline: as §1
Mus musculus [12] = test: Activity against maximal electroshock seizures in mice, 4 hr following oral administration of 37.5 mg/kg of compound; assay type: functional; outline: as §1
Mus musculus [13] = test: Activity against maximal electroshock seizures in mice, 4 hr following oral administration of 18.75 mg/kg of compound; assay type: functional; outline: as §1
Mus musculus [14] = test: Activity against maximal electroshock seizures in mice, 4 hr following oral administration of 80 mg/kg of compound; assay type: functional; outline: as §1
Mus musculus [15] = test: Activity against maximal electroshock seizures in mice, 4 hr following oral administration of 40 mg/kg of compound; assay type: functional; outline: as §1
Mus musculus [16] = test: Activity against maximal electroshock seizures in mice, 4 hr following oral administration of 30 mg/kg of compound; assay type: functional; outline: as §1
Mus musculus [17] = test: Activity against maximal electroshock seizures in mice, 4 hr following oral administration of 15 mg/kg of compound; assay type: functional; outline: as §1
[18] = as §2; assay type: physicochemical; conditions: octanol/water; outline: as §3; remark: listed apart in the source
[19] = pH 7.4 value at 7.35 pH; assay type: ADME; outline: as §3
[20] = Inhibition concentration by inhibition of carbonic anhydrase from blood in Rat. 95% confidence limits are given in parentheses.
[21] = Inhibition concentration by inhibition of carbonic anhydrase from brain in Rat. 95% confidence limits are given in parentheses.
[22] = Inhibition concentration by inhibition of carbonic anhydrase from myelin in Rat. 95% confidence limits are given in parentheses.
[23] = Inhibition concentration by inhibition of carbonic anhydrase from synaptosomes in Rat. 95% confidence limits are given in parentheses.; assay type: subcellular, Brain
[24] = Inhibition concentration of the compounds were determined by inhibition of carbonic anhydrase from kidney in Rat. 95% confidence limits are given in parentheses.
Mus musculus [25] = organism: Mus musculus; test: Compound was tested for the effective dose (ED50) for each time point in Mice. 95% confidence limits are given in parentheses 1 Hour; assay type: functional
Mus musculus [26] = organism: Mus musculus; test: Compound was tested for the effective dose (ED50) for each time point in Mice. 95% confidence limits are given in parentheses 16 Hour; assay type: functional
Outline: (§4)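 Mouse MES time-course study. Compounds are given orally, and hind-limb tonic-extensor block after corneal-electrode shock is scored at each time point. For each time point, the ED50 (mg/kg) is reported with 95% confidence limits.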

Mus musculus [27] = organism: Mus musculus; test: Compound was tested for the effective dose (ED50) for each time point in Mice. 95% confidence limits are given in parentheses 2 Hour; assay type: functional
Mus musculus [28] = organism: Mus musculus; test: Compound was tested for the effective dose (ED50) for each time point in Mice. 95% confidence limits are given in parentheses 24 Hour; assay type: functional; outline: as §4
Rattus norvegicus [29] = organism: Rattus norvegicus; test: Compound was tested for the effective dose (ED50) for each time point in Rats. 95% confidence limits are given in parentheses 48 Hour; assay type: functional
Outline: (§5)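 Rat MES time-course study. Compounds are given orally, and block of the hind-limb tonic-extensor seizure induced by corneal electroshock is assessed at each time point. For each time point, the ED50 (mg/kg) is reported with 95% confidence limits.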

Rattus norvegicus [30] = organism: Rattus norvegicus; test: Compound was tested for the effective dose (ED50) for each time point in Rats. 95% confidence limits are given in parentheses 8 Hour; assay type: functional; outline: as §5
Rattus norvegicus [31] = organism: Rattus norvegicus; test: Compound was tested for the effective dose (ED50) for each time point in Rats. 95% confidence limits are given in parentheses 1 Hour; assay type: functional; outline: as §5
Rattus norvegicus [32] = organism: Rattus norvegicus; test: Compound was tested for the effective dose (ED50) for each time point in Rats. 95% confidence limits are given in parentheses 12 Hour; assay type: functional; outline: as §5
Rattus norvegicus [33] = organism: Rattus norvegicus; test: Compound was tested for the effective dose (ED50) for each time point in Rats. 95% confidence limits are given in parentheses 2 Hour; assay type: functional; outline: as §5
Rattus norvegicus [34] = organism: Rattus norvegicus; test: Compound was tested for the effective dose (ED50) for each time point in Rats. 95% confidence limits are given in parentheses 24 Hour; assay type: functional; outline: as §5
Rattus norvegicus [35] = organism: Rattus norvegicus; test: Compound was tested for the effective dose (ED50) for each time point in Rats. 95% confidence limits are given in parentheses 4 Hour; assay type: functional; outline: as §5
Rattus norvegicus [36] = organism: Rattus norvegicus; test: Compound was tested for the effective dose (ED50) for each time point in Rats. 95% confidence limits are given in parentheses 16 Hour; assay type: functional; outline: as §5
Mus musculus [37] = organism: Mus musculus; test: Compound was tested for the effective dose (ED50) for each time point in Mice. 95% confidence limits are given in parentheses 12 hr; assay type: functional; outline: as §4
[38] = Inhibition concentration by inhibition of carbonic anhydrase from blood in Rat
[39] = Inhibition concentration by inhibition of carbonic anhydrase from brain in Rat
[40] = Inhibition concentration by inhibition of carbonic anhydrase from kidney in Rat
[41] = Inhibition concentration by inhibition of carbonic anhydrase from myelin in Rat
[42] = Inhibition concentration by inhibition of carbonic anhydrase from synaptosomes in Rat
[43] = pH 7.4 value at pH 7.25; assay type: ADME; outline: as §3
Mus musculus [44] = organism: Mus musculus; test: Compound was tested for the effective dose (ED50) for each time point in Mice. 95% confidence limits are given in parentheses 4 Hour; assay type: functional
[45] = Inhibition concentration by inhibition of carbonic anhydrase from kidney in Rat. 95% confidence limits are given in parentheses.

CC1(C)O[C@@H]2[C@@H](CC[C@@]3(COS(N)(=O)=O)OC(C)(C)O[C@@H]23)O1
ED50 (Mus musculus [1]): 16.6 mg/kg | Block (Mus musculus [2]): 30% | Block (Mus musculus [3]): 80%

CCC1(CC)O[C@@H]2[C@@H](CO[C@@]3(COS(N)(=O)=O)OC(C)(C)O[C@@H]23)O1
logP [4]: 1.55 | logP [5]: 1.52 | logD [6]: 1.5 | pKa [7]: 8.62 | P7.4 [8]: 31.5 | Block (Mus musculus [9]): 80% | Block (Mus musculus [10]): 0%

CC(C)(C)OC(=O)N=S1O[C@@H]2[C@@H](CO[C@@]3(COS(N)(=O)=O)OC(C)(C)O[C@@H]23)O1 (stereo not given in full)
Block (Mus musculus [11]): 40%

CC1(C)O[C@H]2[C@H](O)[C@@H](Cl)CO[C@@]2(COS(N)(=O)=O)O1
ED50 (Mus musculus [1]): 24 mg/kg | Block (Mus musculus [12]): 90% | Block (Mus musculus [13]): 50%

CC1(C)O[C@H]2[C@H](CO[C@]3(COS(N)(=O)=O)OC(C)(C)O[C@H]23)O1
ED50 (Mus musculus [1]): 82 mg/kg | Block (Mus musculus [14]): 50% | Block (Mus musculus [15]): 20%

CC1(C)O[C@@H]2[C@H]3OS(=O)(=O)O[C@H]3CO[C@]2(COS(N)(=O)=O)O1
ED50 (Mus musculus [1]): 22 mg/kg | Block (Mus musculus [16]): 80% | Block (Mus musculus [17]): 30%

CC1(C)O[C@H]2[C@@H]3OS(=O)(=O)O[C@@H]3CO[C@@]2(COS(N)(=O)=O)O1
logP [18]: 2.44 | logP [4]: -1.01 | logP [5]: 0.42 | logD [6]: 0.38 | pKa [7]: 8.51 | P7.4 [19]: 2.42 | IC50 [20]: 84 nM | IC50 [21]: 21 nM | IC50 [22]: 52 nM | IC50 [23]: 21 nM | IC50 [24]: 130 nM | ED50 (Mus musculus [25]; Mus musculus, 1 h, read-out: ED50): 8.6 mg/kg | ED50 (Mus musculus [26]): 50 mg/kg | ED50 (Mus musculus [27]; Mus musculus, 2 h, read-out: ED50): 6.6 mg/kg | ED50 (Mus musculus [28]): 72 mg/kg | ED50 (Rattus norvegicus [29]): 18 mg/kg | ED50 (Rattus norvegicus [30]): 1 mg/kg | ED50 (Rattus norvegicus [31]): 3.8 mg/kg | ED50 (Rattus norvegicus [32]): 1.3 mg/kg | ED50 (Rattus norvegicus [33]): 5.1 mg/kg | ED50 (Rattus norvegicus [34]): 2.6 mg/kg | ED50 (Rattus norvegicus [35]): 1.7 mg/kg | Block (Mus musculus [3]): 100% | ED50 (Rattus norvegicus [36]): 2.5 mg/kg | ED50 (Mus musculus [37]): 23 mg/kg

CC(=O)Nc1nnc(S(N)(=O)=O)s1 [ACETAZOLAMIDE]
IC50 [38]: 37 nM | IC50 [39]: 12 nM | IC50 [40]: 650 nM | IC50 [41]: 24 nM | IC50 [42]: 7 nM

CC1(C)O[C@@H]2[C@@H](CO[C@@]3(COS(N)(=O)=O)OC(C)(C)O[C@@H]23)O1 [TOPIRAMATE]
logP [18]: 3.26 | logP [4]: 0.5 | logP [5]: 0.53 | logD [6]: 0.51 | pKa [7]: 8.66 | P7.4 [43]: 3.31 | IC50 [20]: 8890 nM | IC50 [21]: 4550 nM | IC50 [22]: 1360 nM | IC50 [23]: 4840 nM | ED50 (Mus musculus [25]): 43.8 mg/kg | ED50 (Mus musculus [27]): 47.6 mg/kg | ED50 (Mus musculus [28]): > 1000 mg/kg | ED50 (Mus musculus [44]): 53.5 mg/kg | ED50 (Mus musculus [1]): 53 mg/kg | ED50 (Rattus norvegicus [29]): > 1000 mg/kg | ED50 (Rattus norvegicus [30]): 15 mg/kg | ED50 (Rattus norvegicus [31]): 15 mg/kg | ED50 (Rattus norvegicus [32]): 34 mg/kg | ED50 (Rattus norvegicus [33]): 16 mg/kg | ED50 (Rattus norvegicus [34]): 153 mg/kg | ED50 (Rattus norvegicus [35]): 6.7 mg/kg | ED50 (Rattus norvegicus [36]): 103 mg/kg | IC50 [45]: 8350 nM | ED50 (Mus musculus [37]): 246 mg/kg
